Drawing on the RNAGym collection of RNA variant scans (doi:10.1126/science.aae0568), this text covers yeast fitness for 167 variants.

This sample holds only a part of the variants without activity. A value given as a limit tells only on which side of the number the result lay.

To fix the notation:
B1: tRNA (parent)
chain: GUUCCGUUGGCGUAAUGGUAACGCGUCUCCCUCCUAAGGAGAAGACUGCGGGUUCGAGUCCCGUACGGAACG

This data set covers variants of B1. Briefly: yeast fitness relative to wild type (ratio to wild type); higher = fitter; tRNA-Arg(CCU), competitive growth, 37 C, YPD. In short, it runs like this:
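A pool of Saccharomyces cerevisiae strains, each with a tRNA-Arg(CCU) gene variant at the native genomic locus, was competed in YPD at 37°C for 24 hours across six parallel replicates. The variants had been chemically synthesised at a 3% per-site mutation rate over 69 sites, and gene amplicons before and after competition were read by 100-nucleotide paired-end sequencing. Darwinian fitness relative to wild type rested on changes in genotype frequencies. Genotypes required ≥ 100 starting reads, and estimates < 0.5 were set to 0.5.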
C5G A14U G18A A21U C31U C60U C61U C66G: the yeast fitness was ≤ 0.5.
As to C5A U32A A36C A70G, the yeast fitness was ≤ 0.5.
In the case of C5G C24G G41C, the yeast fitness is ≤ 0.5.
Then C5G C24G C31U C61A, with ≤ 0.5; and C5G A21G U32C, with 0.63.
In the case of C5G A21G C27G C34G A43C C46G A70G, the yeast fitness worked out at 0.561.
With C5A U28A A40U C61G, the yeast fitness is ≤ 0.5.
Then C5G A15C C22A, with 0.627; and C5G C11A A15G G18A A42U, with ≤ 0.5; and C5G A37U A43C A65U, with ≤ 0.5.
As to C5G A21C C24U C33U, the yeast fitness is ≤ 0.5.
Consider C5G A36U U54C, for which the yeast fitness is ≤ 0.5.
In the case of C5A U32C, the yeast fitness is 0.928.
Regarding C5A U32A, the yeast fitness came out at 0.784.
Take C5A U35C G44A G48C C55G A69U: the yeast fitness came out at 0.56.
In the case of C5G A15U G58A G67A, the yeast fitness is 0.626.
Turning to C5G A20U U54A, the yeast fitness was ≤ 0.5.
C5G A15G U16A A20G U28A C30A C33A A36U: the yeast fitness amounted to 0.553.
With C5G A20U A37G, the yeast fitness was ≤ 0.5.
Then C5G A20C G39C C62U G63C, with ≤ 0.5; and C5G A45C, with 0.85; and C5G C22A A69C, with 0.603.
Consider C5G A20U U28G, for which the yeast fitness was ≤ 0.5.
As for C5G A43G A69U, the yeast fitness turned out to be 0.762.
For the variant C5G A14C G44C, the yeast fitness is ≤ 0.5.
In the case of C5G C11U G67C, the yeast fitness was determined as 0.699.
Turning to C5G A14U G25A G48C C61A, the yeast fitness was 0.528.
In the case of C5G C11U A37C C49U, the yeast fitness is 0.609.
C5G A20U G41C: the yeast fitness is ≤ 0.5.
Then C5G A14C C30U, with ≤ 0.5; and C5G A14U U16C G18C U32A C62U, with ≤ 0.5.
Consider C5G A21U C33U G50A, for which the yeast fitness worked out at 0.835.
With C5G A15U G41C C55A, the yeast fitness is ≤ 0.5.
On to C5G A37C A69C, for which the yeast fitness worked out at 0.511.
Then C5G C11U G25A, with 0.787.
For the variant C5G A36U C61U A65C G67A G68A, the yeast fitness is ≤ 0.5.
With C5A U28C G63C, the yeast fitness came out at 0.534.
For the variant C5G A15U A40U G67C, the yeast fitness is ≤ 0.5.
For the variant C5A U53A U59A A69U, the yeast fitness came out at 0.712.
In the case of C5G A14C C29A C31G G56A, the yeast fitness is ≤ 0.5.
C5G A20C C34G: the yeast fitness is ≤ 0.5.
On to C5G A14C A36C A45C G48A, for which the yeast fitness is ≤ 0.5.
With C5G A15G U16A A20G U28A C30A C33A A36U G50A C66U, the yeast fitness was ≤ 0.5.
Consider C5G C24G C61A C62A G68C, for which the yeast fitness came to 0.69.
Then C5G A14G C33A G56A U59C C61A, with ≤ 0.5.
Then C5G A14U G25A G48C C61A C62U, with ≤ 0.5; and C5G A42C G68U, with 0.593; and C5G A40U C62U, with ≤ 0.5.
For C5G A45C C66G, the yeast fitness was ≤ 0.5.
Take C5G A14C A37G A69U: the yeast fitness is ≤ 0.5.
As for C5G A15C C46U U53G A57C, the yeast fitness was found to be 0.588.
With C5G A20U A70C, the yeast fitness came to 0.68.
Consider C5G C22A C33G, for which the yeast fitness amounted to 0.61.
As for C5G A14C G18A A40G C46U C49U U53A, the yeast fitness was ≤ 0.5.
Take C5G C22U G56C: the yeast fitness is ≤ 0.5.
Regarding C5G A21U C49U, the yeast fitness is ≤ 0.5.
On to C5G A20C C24U G68A, for which the yeast fitness was ≤ 0.5.
Regarding C5G C24G C30G C31U U35A A36U G44A C61U, the yeast fitness was 0.67.
C5A U32C A65C: the yeast fitness worked out at 0.68.
On to C5G A20G C31A, for which the yeast fitness is ≤ 0.5.
C5G C24U A36C C49A: the yeast fitness was determined as 0.577.
As to C5A U28G, the yeast fitness stood at 0.609.
On to C5G A43U A69U, for which the yeast fitness turned out to be 0.62.
On to C5G A20C C31G A37U, for which the yeast fitness was determined as 0.617.
For C5G A21G C30U A40U, the yeast fitness was ≤ 0.5.
Turning to C5G C22G C55G A70U, the yeast fitness was ≤ 0.5.
Consider C5G A15G U28A A57C C66G, for which the yeast fitness is ≤ 0.5.
Regarding C5G C11G A14C U35G A45C U47C U64A, the yeast fitness was ≤ 0.5.
C5G C11A C22G A36U G63A: the yeast fitness was ≤ 0.5.
For the variant C5G A20G A36C G50A G51A A69C, the yeast fitness is ≤ 0.5.
Regarding C5G A15C U28A G41C U64G, the yeast fitness is ≤ 0.5.
As to C5G A20G C22G C29G G63A, the yeast fitness was ≤ 0.5.
Regarding C5G A20G C22G C29G G63C, the yeast fitness was ≤ 0.5.
As for C5G C22U G50U, the yeast fitness amounted to 0.563.
C5G A14G C33A G56A C61A: the yeast fitness is 0.583.
For C5G A20U G25A G41A C55G U64G, the yeast fitness is 0.534.
Then C5G A65G, with 1; and C5G A20U A21G C22G U35A G44A C55U C60G U64A G67A, with 0.649.
Turning to C5G A40U G44A C61A, the yeast fitness worked out at 0.567.
As to C5G C11A U26C A40U U64C, the yeast fitness is ≤ 0.5.
For the variant C5G C22U C27U G41C A57C, the yeast fitness was 0.542.
Turning to C5G A21U C29A, the yeast fitness came to 0.631.
For C5G C11G C34U C55U G67C, the yeast fitness was ≤ 0.5.
Consider C5G A14C C30U C49U C61A, for which the yeast fitness was ≤ 0.5.
Then C5G A20U C31G, with ≤ 0.5.
Consider C5G A14U C24U C55G A70U, for which the yeast fitness is ≤ 0.5.
As to C5G A43G, the yeast fitness was 0.746.
Regarding C5G A37U C49G, the yeast fitness is ≤ 0.5.
Turning to C5G C11U G25C G52U A70C, the yeast fitness is ≤ 0.5.
In the case of C5G A40C U53G C60A, the yeast fitness is ≤ 0.5.
In the case of C5A U47A, the yeast fitness was found to be 0.786.
Then C5G C11U C60G, with ≤ 0.5.
For the variant C5A U54C A65U, the yeast fitness is ≤ 0.5.
Consider C5G A14U A43G G67C, for which the yeast fitness was found to be 0.56.
With C5A U26A C33A A43C G56C, the yeast fitness came to 0.597.
On to C5G A14U G38A A40U G50C C60G A70G, for which the yeast fitness was ≤ 0.5.
Then C5G A42U G67A, with 0.532; and C5G C11G A21C U28G C66U, with 0.605.
C5A U54C A70U: the yeast fitness amounted to 0.532.
Then C5G A14G G44C C62U C66U A69C, with ≤ 0.5; and C5G A14U C60A, with ≤ 0.5.
Turning to C5G A21U C55U, the yeast fitness came out at 0.6.
Then C5G A15C G48C G68U, with ≤ 0.5; and C5A U35G G41A G56A C66U, with ≤ 0.5.
With C5G A21G A45U G56A, the yeast fitness turned out to be 0.753.
Regarding C5A U26A, the yeast fitness turned out to be 0.717.
As to C5G A36U C62U, the yeast fitness was ≤ 0.5.
With C5G A14G G17A A20G U32C G56C C60G, the yeast fitness was ≤ 0.5.
Regarding C5G C22G C55U, the yeast fitness is ≤ 0.5.
As for C5G C22G U47A A70C, the yeast fitness is ≤ 0.5.
Then C5G A21C, with 0.636.
For C5G A42G C61A G63C, the yeast fitness was ≤ 0.5.
C5G A15G U28C C30U A69U: the yeast fitness is ≤ 0.5.
Then C5G C11G G12A A37C G50A, with 0.533; and C5G A15C A42C G52A U53A, with ≤ 0.5.
In the case of C5G A36G A40C, the yeast fitness was 0.683.
Regarding C5G A69C A70G, the yeast fitness came to 0.692.
Take C5G C11G C30U C31U A57G G63A: the yeast fitness was ≤ 0.5.
With C5G A42C G48A, the yeast fitness stood at 0.587.
Take C5G A36U G67A: the yeast fitness was found to be 0.571.
In the case of C5G A45C A70C, the yeast fitness came out at 0.725.
As for C5G C11G C30U C31U A57G, the yeast fitness stood at 0.8.
Then C5G A37U G67A, with ≤ 0.5; and C5G A20G A42G C66G, with ≤ 0.5; and C5G C24G C29A A43U G68C, with ≤ 0.5.
In the case of C5G A20U G51C, the yeast fitness was ≤ 0.5.
Then C5G A37C G38A C60G, with ≤ 0.5.
Take C5G A43C G48C U64C: the yeast fitness is ≤ 0.5.
For C5A U54G A65U, the yeast fitness is ≤ 0.5.
C5G A15G A42C: the yeast fitness is 0.544.
Take C5A U35G A69C: the yeast fitness is ≤ 0.5.
Then C5G A42G U54A, with 0.639; and C5G A15G U28C A45C, with ≤ 0.5.
With C5G C11G U35G A42G G56C, the yeast fitness is ≤ 0.5.
Consider C5G C22G U28A C31G C55A G68C, for which the yeast fitness came to 0.551.
In the case of C5G A45C C46U, the yeast fitness came out at 0.643.
Take C5A U53A: the yeast fitness worked out at 0.722.
As to C5A U28C C30U A36C A42G, the yeast fitness was ≤ 0.5.
For the variant C5G A15C C29A C61G, the yeast fitness was ≤ 0.5.
Regarding C5G C22G G56A, the yeast fitness was determined as 0.788.
Regarding C5G A14C C29A C31G A36G U54A, the yeast fitness is ≤ 0.5.
Regarding C5G C24G C30G C31U U35A A36U G44A, the yeast fitness came out at 0.832.
Turning to C5G A15G A36G A43G G56A, the yeast fitness is ≤ 0.5.
For C5G A21G U28C U32C A65U G68A, the yeast fitness was ≤ 0.5.
Then C5G A45U C61U C66U, with ≤ 0.5; and C5G A37C G51A U53C C62A, with ≤ 0.5.
With C5A U35G G41A G56A A70C, the yeast fitness stood at 0.543.
As to C5G A15G C24G U32A C34G C66U, the yeast fitness was ≤ 0.5.
For the variant C5G A45G A69U, the yeast fitness came out at 0.688.
C5A U53C C62U: the yeast fitness was ≤ 0.5.
Take C5G C11U A37U: the yeast fitness was ≤ 0.5.
As to C5G A40C U59A, the yeast fitness is ≤ 0.5.
As for C5G A37C G38A, the yeast fitness was determined as 0.562.
For C5A U35C G44A G48C, the yeast fitness was ≤ 0.5.
On to C5G A21C G39A, for which the yeast fitness was ≤ 0.5.
Regarding C5G A36G, the yeast fitness amounted to 1.01.
C5G A36C: the yeast fitness stood at 0.772.
As for C5G A36U, the yeast fitness is 0.583.
Take C5G A14G A65U: the yeast fitness turned out to be 0.538.
C5G A37U: the yeast fitness turned out to be 0.726.
Take C5G A37C: the yeast fitness was 0.731.
For the variant C5G A21G U64C, the yeast fitness came to 0.723.
For C5G A15C A42C, the yeast fitness stood at 0.584.
In the case of C5G C11A A14G G25C U28C C29G, the yeast fitness is ≤ 0.5.
C5G A20G A36C: the yeast fitness is 0.52.
For the variant C5G A21C A69C, the yeast fitness was ≤ 0.5.
In the case of C5G A20U G25A G41A C55G, the yeast fitness is ≤ 0.5.
